Measured values taken from ChEMBL document CHEMBL1158092, “Discovery, synthesis, and insecticidal activity of cycloaspeptide E” (2006).
Values after ≈ are worked out from the molar mass of the structure shown. Active and inactive are the calls of the source. The calls are words filed in the database; no cut-off is given here. Where a SMILES comes first, the peptide text is derived from it.

Columns and labels:
Trichoplusia ni [1] = assay: Insecticidal activity against cabbage looper assessed as body tremors dosed by ingestion from leaf after 18 hrs by lepidopteran limited ingestion exposure assay; assay type: functional, organism-based
Spodoptera exigua [2] = assay: Insecticidal activity against fourth instar beet armyworm assessed as body tremors and partial paralysis after 24 hrs by BAW injection assay; assay type: functional, organism-based
Outline: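 Six fourth-instar beet armyworm were each injected with 0.5 µL of a 20 mg/mL acetone solution (10 µg/insect). Solvent-only and untreated controls were included. Larvae were held singly with artificial diet under ambient conditions. Intoxication symptoms were scored at 1, 24 and 48 h, and mortality at 48 h.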

Spodoptera exigua [3] = assay: Insecticidal activity against 3/4th instar beet armyworm assessed as intoxication and mortality topically dosed at 2.5 ug/larva after 24 hrs by lepidopteran topical assay; assay type: functional, organism-based
Trichoplusia ni [4] = assay: Insecticidal activity against 3/4th instar cabbage looper assessed as intoxication topically dosed at 2.5 ug/larva after 24 hrs by lepidopteran topical assay; assay type: functional
Spodoptera exigua [5] = assay: Insecticidal activity against beet armyworm eggs assessed as inhibition of insect growth at 28 degC after 6 days by lepidopteran diet assay; assay type: functional; details: 144 h
Outline: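 Beet armyworm eggs (8-10 per well) on artificial diet in 96-well plates. Test samples were applied in acetone-water (50:50), dried onto the diet surface, and tested at 0.98-500 ppm (of diet weight) in 2-fold steps. Plates were incubated 6 days at 28 °C. Value is the minimum concentration inhibiting growth relative to untreated control.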

Trichoplusia ni [6] = assay: Insecticidal activity against cabbage looper assessed as mortality dosed by ingestion from leaf after 24 hrs by lepidopteran limited ingestion exposure assay; assay type: functional
Outline: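 Cabbage leaf disks (0.25 cm²) were each treated with 1 µL of a 5 mg/mL acetone solution and dried. Each disk was offered to one of six cabbage looper larvae for 24 h, held individually under ambient lab conditions. Solvent and untreated disk controls were included. Afterwards, mortality, intoxication symptoms and disk consumption were noted, and larvae were given artificial diet.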

Spodoptera exigua [7] = assay: Insecticidal activity against beet armyworm assessed as circling dosed by ingestion from leaf after 18 hrs by lepidopteran limited ingestion exposure assay; assay type: functional, organism-based
Spodoptera exigua [8] = assay: Insecticidal activity against fourth instar beet armyworm assessed as body tremors and partial paralysis after 3 to 6 hrs by BAW injection assay; assay type: functional
Spodoptera exigua [9] = assay: Insecticidal activity against fourth instar beet armyworm assessed as body tremors and partial paralysis after 1 hrs by BAW injection assay; assay type: functional, organism-based
Trichoplusia ni [10] = assay: Insecticidal activity against 3/4th instar cabbage looper assessed as intoxication topically dosed at 5 ug/larva after 24 hrs by lepidopteran topical assay
Spodoptera exigua [11] = assay: Insecticidal activity against 3/4th instar beet armyworm assessed as intoxication and mortality topically dosed at 5 ug/larva after 24 hrs by lepidopteran topical assay

Row | SMILES | Activity (Trichoplusia ni [1]) | Activity (Spodoptera exigua [2]) | Activity (Spodoptera exigua [3]) | Activity (Trichoplusia ni [4]) [%] | MIC (Spodoptera exigua [5]) [µg/mL] | Activity (Trichoplusia ni [6]) | Activity (Spodoptera exigua [7]) | Activity (Spodoptera exigua [8]) [%] | Activity (Spodoptera exigua [9]) | Activity (Trichoplusia ni [10]) | Activity (Spodoptera exigua [11])
1 | CC(C)C[C@@H]1NC(=O)[C@H](Cc2ccccc2)N(C)C(=O)[C@H](C)NC(=O)c2ccccc2NC(=O)[C@H](Cc2ccccc2)N(C)C1=O [CYCLOASPEPTIDE E] (HELM PEPTIDE1{[O=C(c1ccccc1N[*:1])[*:2]].A.[meF].L.[meF]}$PEPTIDE1,PEPTIDE1,1:R1-5:R2$$$V2.0) | Active | inactive | inactive | 50 | 10 (≈ 16 µM) | 15% | Active | 85 | – | – | –
2 | CC(C)C[C@@H]1NC(=O)[C@H](Cc2ccccc2)N(C)C(=O)[C@H](C)NC(=O)c2ccccc2NC(=O)[C@H](Cc2ccc(O)cc2)N(C)C1=O [CYCLOASPEPTIDE A] (HELM PEPTIDE1{[O=C(c1ccccc1N[*:1])[*:2]].A.[meF].L.[meY]}$PEPTIDE1,PEPTIDE1,1:R1-5:R2$$$V2.0) | Active | – | – | – | > 500 | inactive | Active | – | inactive | inactive | inactive
3 | CC[C@H]1CCC[C@H](O[C@H]2CC[C@H](N(C)C)[C@@H](C)O2)[C@@H](C)C(=O)C2=C[C@@H]3[C@@H](C=C[C@@H]4C[C@@H](O[C@@H]5O[C@@H](C)[C@H](OC)[C@@H](OC)[C@H]5OC)C[C@@H]34)[C@@H]2CC(=O)O1 [SPINOSYN A] | – | – | – | – | 0.02 (≈ 0.0273 µM) | – | – | – | – | – | –
